In ChEMBL document CHEMBL4304839, “Development of a novel class of peroxisome proliferator-activated receptor (PPAR) gamma ligands as an anticancer agent with a unique binding mode based on a non-thiazolidinedione scaffold” (Bioorg Med Chem, 2019):
Active and inactive are the calls of the source. The rule behind the calls is not given here.

Experiments:
[1] = molecular target: T1, Peroxisome proliferator-activated receptor gamma (Homo sapiens, UniProt P37231); test: Transactivation of chimeric GAL4-fused human PPARgamma transfected in HEK293EBNA cells measured at 24 hrs after drug treatment by steady-Glo luciferase assay reagent based luminescence assay; type: cell-based
T1 sequence (P37231 whole entry): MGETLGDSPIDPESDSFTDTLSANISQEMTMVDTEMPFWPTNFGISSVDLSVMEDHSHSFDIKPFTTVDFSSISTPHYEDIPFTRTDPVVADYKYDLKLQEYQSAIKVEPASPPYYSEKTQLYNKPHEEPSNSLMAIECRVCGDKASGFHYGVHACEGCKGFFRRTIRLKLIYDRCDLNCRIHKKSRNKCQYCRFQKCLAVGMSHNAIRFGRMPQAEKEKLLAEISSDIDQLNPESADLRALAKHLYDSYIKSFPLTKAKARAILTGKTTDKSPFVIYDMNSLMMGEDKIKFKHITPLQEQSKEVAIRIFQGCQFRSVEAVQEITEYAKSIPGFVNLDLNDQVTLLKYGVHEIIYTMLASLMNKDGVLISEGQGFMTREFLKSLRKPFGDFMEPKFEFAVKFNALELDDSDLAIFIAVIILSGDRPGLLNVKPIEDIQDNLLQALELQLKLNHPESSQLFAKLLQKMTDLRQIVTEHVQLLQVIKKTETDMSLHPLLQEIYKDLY
Summary of the method: (§1)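 HEK293EBNA cells in DMEM with 10% FBS, 37 °C, 5% CO2, transiently co-transfected with pM-human PPARγ/GAL4 expression vector and pZAC19-Luc reporter; 24 h later plated and treated with compound 1-3000 nM (n = 3 per concentration), diluted from DMSO in unsupplemented DMEM, for 24 h. Steady-Glo luciferase readout, normalized to pioglitazone 1000 nM (100%); EC50 at 50% of own maximum.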

[2] = molecular target: T2, Peroxisome proliferator-activated receptor gamma (Homo sapiens) (UniProt P37231); test: Transactivation of chimeric GAL4-fused human PPARgamma transfected in HEK293EBNA cells measured at 24 hrs after drug treatment by steady-Glo luciferase assay reagent based luminescence assay relative to pioglitazone; type: cell-based; summary of the method: as §1
T2 sequence (whole entry): T1 sequence (P37231 whole entry)

[3] = molecular target: T2, Peroxisome proliferator-activated receptor gamma (Homo sapiens); test: Agonist activity at PPARgamma in human MKN45 cells assessed as induction of cell aggregation incubated for 5 days by Hoechst 33342 staining based IN cell analyzer method relative to (E)-3-(1-(8-((4-methyl-2-propyl-1H-benzo[d]imidazol-1-yl)methyl)dibenzo[b,e]oxepin-11(6H)-ylidene)ethyl)-1,2,4-oxadiazol-5(4H)-one
Summary of the method: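 MKN45 cells in RPMI1640 with 10% FBS at 37 °C, 5% CO2, seeded 2500 cells/well and exposed to compound 1-1000 nM (n = 3 per concentration) for 5 days. Nuclei stained with Hoechst 33342, imaged on IN Cell Analyzer, nuclear area computed. Maximum activity expressed as % of reference compound maximum; EC50 = concentration giving 50% of own maximum.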

[4] = Intrinsic clearance in human liver microsomes incubated for 30 mins in presence of NADPH by LC-MS/MS analysis
[5] = Toxicity in Crlj:CD1(ICR) mouse assessed as serum hematocrit value at 200 mg/kg, po bid for 4 days by micro-hematocrit method (reference value: 44.1%); type: organism-based; conditions: in vivo, 96 h
[6] = Toxicity in Crlj:CD1(ICR) mouse assessed as serum hematocrit value at 50 mg/kg, po bid for 4 days by micro-hematocrit method (reference value: 44.1%); type: organism-based; conditions: in vivo, 96 h
[7] = test system: Homo sapiens; test: Antitumour activity against human AsPC1/AG1 cells xenografted in SCID mouse assessed as saturated level of reduction in tumor volume at >25 mg/kg, po bid for 14 days starting from 7th day post tumor inoculation and measured after 10 days; type: functional, organism-based
Summary of the method: (§2)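 Male SCID mice (8 weeks) inoculated s.c. with 3×10^7 AsPC-1/AG1 cells; from day 7, randomized by tumour volume into groups of 5 given 12.5, 25, 50 or 100 mg/kg or 0.5% MC400 vehicle orally twice daily for 14 days. Volume = 0.5 × major × minor² measured twice weekly; relative volume V/V0 versus day 0; Steel test, P < 0.05.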

[8] = test system: Homo sapiens; test: Antitumour activity against human AsPC1/AG1 cells xenografted in SCID mouse assessed as reduction in tumor volume at 12.5 to 100 mg/kg, po bid for 14 days starting from 7th day post tumor inoculation; type: functional, organism-based; summary of the method: as §2
[9] = test system: Homo sapiens; test: Antitumour activity against human AsPC1/AG1 cells xenografted in SCID mouse assessed as increase in cell differentiation marker krt20 mRNA expression level at 100 mg/kg, po bid for 14 days starting from 7th day post tumor inoculation and measured at 4 hrs post last dose by qRT-PCR analysis; type: functional, organism-based
Summary of the method: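 Male SCID mice bearing s.c. AsPC-1/AG1 tumours (3×10^7 cells in PBS), dosed orally twice daily for 14 days from day 7 after inoculation; vehicle 0.5% MC400. Tumours collected 4 h after last dose; angptl4 and krt20 mRNA measured by qPCR, fold induction relative to baseline.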

[10] = test system: Homo sapiens; test: Antitumour activity against human AsPC1/AG1 cells xenografted in SCID mouse assessed as increase in angptl4 mRNA expression at 100 mg/kg, po bid for 14 days starting from 7th day post tumor inoculation and measured at 4 hrs post last dose by qRT-PCR analysis
[11] = Antitumour activity against human AsPC1/AG1 cells xenografted in SCID mouse assessed as minimal dose required for reduction in tumor volume administered orally bid for 14 days starting from 7th day post tumor inoculation; type: functional; conditions: ASPC1, po, 336 h, read-out: MED; summary of the method: as §2
[12] = AUC in BALB/c mouse at 10 mg/kg, po by LC-MS/MS analysis; type: ADME, organism-based; conditions: in vivo
Summary of the method: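 Male BALB/c mice, single oral dose 10 mg/kg (n = 2). Tail-vein blood at set times, plasma protein-precipitated with acetonitrile plus internal standard, LC-MS/MS (APCI, positive ion), quantified against standard curve in control plasma; AUC by noncompartmental analysis of concentration-time profile.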

[13] = Toxicity in C57BL/6 mouse assessed as hematocrit level at 40 mg/kg (reference value: 45%); type: organism-based; conditions: in vivo

SMILES: CCCc1nc2ccccc2n1Cc1ccc2c(c1)COc1c(F)cccc1/C2=C(\C)c1noc(=O)[nH]1
- EC50 [1]: 4.4 nM
- Emax [2]: 8.7%
- Emax [3]: 101%
- CLint scaled at 0.5 h [4]: 377 mL/min/kg

SMILES: C/C(=C1/c2ccc(Cc3c(C4CC4)nc4c(Cl)cccn34)cc2COc2cc(F)ccc21)c1noc(=O)[nH]1
- Activity [5]: 42%
- Emax [2]: 10.6%
- Activity [6]: 42.9%
- inhibition [7]: Active
- inhibition [8]: Active
- Emax [3]: 103%
- Activity [9]: Active
- Activity [10]: Active
- minimal effective dose [11]: 12.5 to 25 mg/kg
- AUC [12]: 6890 ng·h/mL

SMILES: C/C(=C1/c2ccc(Cc3c(C4CC4)nc4ccc(Cl)cn34)cc2COc2cc(F)ccc21)c1noc(=O)[nH]1
- EC50 [1]: 11 nM
- Emax [2]: 15.1%
- Emax [3]: 102%
- CLint scaled at 0.5 h [4]: 66.7 mL/min/kg
- AUC [12]: 1710 ng·h/mL

SMILES: C/C(=C1/c2ccc(Cn3c(C4CC4)nc4c(Cl)ccnc43)cc2COc2cc(F)ccc21)c1noc(=O)[nH]1
- EC50 [1]: 32 to 38 nM
- Emax [2]: 10.3%
- Emax [3]: 101%
- CLint scaled at 0.5 h [4]: 38.3 mL/min/kg

SMILES: CCCc1nc2ccccc2n1Cc1ccc2c(c1)COc1cc(F)ccc1/C2=C(\C)c1noc(=O)[nH]1
- Emax [2]: 11.7%
- Emax [3]: 104%
- AUC [12]: 1480 ng·h/mL

SMILES: COCc1nc2c(Cl)cccn2c1Cc1ccc2c(c1)COc1cc(F)ccc1/C2=C(\C)c1noc(=O)[nH]1
- EC50 [1]: 7.3 nM
- Emax [2]: 7.4%
- Emax [3]: 96%
- CLint scaled at 0.5 h [4]: 21.7 mL/min/kg
- AUC [12]: 1090 ng·h/mL

SMILES: CCCc1nc2c(C)cccc2n1Cc1ccc2c(c1)OCc1ncccc1/C2=C(\C)c1noc(=O)[nH]1
- EC50 [1]: 2190 nM
- CLint scaled at 0.5 h [4]: 34.3 mL/min/kg

SMILES: CCc1ccc(CCOc2ccc(CC3SC(=O)NC3=O)cc2)nc1 (centres undefined) [PIOGLITAZONE]
- Activity [13]: 41%

SMILES: CCCc1nc2c(C)cccc2n1Cc1ccc2c(n1)COc1ccccc1/C2=C(\C)c1noc(=O)[nH]1
- EC50 [1]: 86 nM
- CLint scaled at 0.5 h [4]: > 415 mL/min/kg

SMILES: CCCc1nc2ccccc2n1Cc1ccc2c(c1)COc1ccc(F)cc1/C2=C(\C)c1noc(=O)[nH]1
- Emax [2]: 6.9%
- Emax [3]: 102%
- CLint scaled at 0.5 h [4]: > 415 mL/min/kg

SMILES: CCCc1nc2c(C)cccc2n1Cc1ccc2c(c1)COc1ccccc1/C2=C(\C)c1noc(=O)[nH]1
- CLint scaled at 0.5 h [4]: > 415 mL/min/kg

SMILES: C/C(=C1/c2ccc(Cc3c(C4CC4)nc4cc(F)ccn34)cc2COc2cc(F)ccc21)c1noc(=O)[nH]1
- EC50 [1]: 13 nM
- Emax [2]: 13.5%
- Emax [3]: 112%
- AUC [12]: 5510 ng·h/mL

SMILES: C/C(=C1/c2ccc(Cn3c(C4CC4)nc4c(Cl)nccc43)cc2COc2cc(F)ccc21)c1noc(=O)[nH]1
- EC50 [1]: 24 to 59 nM
- Emax [2]: 13.7%
- Emax [3]: 105%
- CLint scaled at 0.5 h [4]: 167 mL/min/kg

SMILES: C/C(=C1/c2ccc(Cc3c(C4CC4)nc4c5c(ccn34)OCC5)cc2COc2cc(F)ccc21)c1noc(=O)[nH]1
- EC50 [1]: 23 nM
- Emax [2]: 9.7%
- Emax [3]: 110%
- CLint scaled at 0.5 h [4]: 33.3 mL/min/kg
- AUC [12]: 8760 ng·h/mL

SMILES: C/C(=C1/c2ccc(Cc3c(C4CC4)nc4cc(Cl)ccn34)cc2COc2cc(F)ccc21)c1noc(=O)[nH]1
- EC50 [1]: 3.6 nM
- Emax [2]: 12.6%
- Emax [3]: 101%
- AUC [12]: 10200 ng·h/mL

SMILES: C/C(=C1/c2ccc(Cn3c(C4CC4)nc4cscc43)cc2COc2cc(F)ccc21)c1noc(=O)[nH]1
- EC50 [1]: 21 nM
- Emax [2]: 13.7%
- Emax [3]: 105%
- CLint scaled at 0.5 h [4]: 41.7 mL/min/kg
- AUC [12]: 196 ng·h/mL

SMILES: C/C(=C1/c2ccc(Cc3c(C4CC4)nc4ccccn34)cc2COc2cc(F)ccc21)c1noc(=O)[nH]1
- EC50 [1]: 19 nM
- Emax [2]: 9.8%
- Emax [3]: 106%
- AUC [12]: 3750 ng·h/mL

SMILES: COCc1nc2cc(Cl)ccn2c1Cc1ccc2c(c1)COc1cc(F)ccc1/C2=C(\C)c1noc(=O)[nH]1
- Emax [2]: 9%
- Emax [3]: 106%
- AUC [12]: 2450 ng·h/mL
